{"source": "ChEMBL document CHEMBL1275546", "about": "“Use of gyrase resistance mutants to guide selection of 8-methoxy-quinazoline-2,4-diones” (2008)", "key": {"Escherichia coli [1]": {"system": "Escherichia coli", "assay": "Ratio of MIC for Escherichia coli K-12 KD2866 harboring gyrA D87Y mutant gene to MIC for Escherichia coli K-12 KD1397 harboring wild type gyrA gene"}, "Escherichia coli [2]": {"system": "Escherichia coli", "assay": "Ratio of MIC for Escherichia coli K-12 KD2955 harboring gyrA D82A mutant gene to MIC for Escherichia coli K-12 KD1397 harboring wild type gyrA gene", "assay_type": "functional", "in_short": "(§1)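 Isogenic E. coli K-12 tolC::Tn10 strains made by P1 transduction. Each grown in LB to mid-exponential phase, diluted to 10^{4-5} CFU/ml in LB tubes with drug, incubated overnight at 37°C. MIC = lowest concentration blocking visible growth. Ratio = mutant MIC divided by KD1397 (gyr+) MIC.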"}, "Escherichia coli [3]": {"system": "Escherichia coli", "assay": "Ratio of MIC for Escherichia coli K-12 KD2880 harboring gyrA D87Y mutant gene to MIC for Escherichia coli K-12 KD1397 harboring wild type gyrA gene", "assay_type": "functional", "in_short": "as §1"}, "Escherichia coli [4]": {"system": "Escherichia coli", "assay": "Antibacterial activity against wild type Escherichia coli K-12 KD1397 harboring gyr gene", "assay_type": "functional", "in_short": "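Broth MIC: E. coli K-12 tolC::Tn10 strain grown in LB to mid-exponential phase, diluted to 10^4-5 CFU/ml in tubes of LB containing drug, incubated overnight at 37°C; MIC = lowest concentration blocking visible growth.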"}, "Escherichia coli [5]": {"system": "Escherichia coli", "assay": "Ratio of MIC for Escherichia coli K-12 KD2882 harboring gyrA G81C mutant gene to MIC for Escherichia coli K-12 KD1397 harboring wild type gyrA gene", "assay_type": "functional", "in_short": "as §1"}, "Escherichia coli [6]": {"system": "Escherichia coli", "assay": "Ratio of MIC for Escherichia coli K-12 KD2886 harboring gyrA A51V mutant gene to MIC for Escherichia coli K-12 KD1397 harboring wild type gyrA gene", "assay_type": "functional", "in_short": "as §1"}, "Escherichia coli [7]": {"system": "Escherichia coli", "assay": "Bactericidal activity against wild type Escherichia coli K-12 KD1397 at 10 times MIC", "assay_type": "functional", "in_short": "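Exponentially growing E. coli K-12 (tolC-deficient via Tn10, gyr+) in LB at 37°C was exposed to drug at 10× the MIC for the indicated times. Aliquots were diluted and plated on drug-free agar to count CFU. Survival is expressed as the fraction of CFU present when drug was added. MIC came from overnight broth tubes inoculated at 10^4-5 CFU/ml and read by eye.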"}, "Escherichia coli [8]": {"system": "Escherichia coli", "assay": "Ratio of MIC for Escherichia coli K-12 KD2876 harboring gyrA S83W mutant gene to MIC for Escherichia coli K-12 KD1397 harboring wild type gyrA gene", "assay_type": "functional", "in_short": "as §1"}, "Escherichia coli [9]": {"system": "Escherichia coli", "assay": "Bactericidal activity against Escherichia coli K-12 […] harboring gyrA D87Y mutant gene assessed as bacterial count at 10 times MIC after 2 hrs", "assay_type": "functional, organism-based"}, "Escherichia coli [10]": {"system": "Escherichia coli", "assay": "Bactericidal activity against Escherichia coli K-12 KD2866 harboring gyrA D87Y mutant gene assessed as bacterial count at 10 times MIC", "assay_type": "functional, organism-based"}, "Escherichia coli [11]": {"system": "Escherichia coli", "assay": "Ratio of MIC for Escherichia coli K-12 KD2864 harboring gyrA A84P mutant gene to MIC for Escherichia coli K-12 KD1397 harboring wild type gyrA gene", "assay_type": "functional", "in_short": "as §1"}, "Escherichia coli [12]": {"system": "Escherichia coli", "assay": "Ratio of MIC for Escherichia coli K-12 KD2862 harboring gyrA S83L mutant gene to MIC for Escherichia coli K-12 KD1397 harboring wild type gyrA gene", "assay_type": "functional", "in_short": "as §1"}, "Escherichia coli [13]": {"system": "Escherichia coli", "assay": "Ratio of MIC for Escherichia coli K-12 KD2932 harboring gyrB D426N mutant gene to MIC for Escherichia coli K-12 KD1397 harboring wild type gyrB gene", "assay_type": "functional", "in_short": "as §1"}, "Escherichia coli [14]": {"system": "Escherichia coli", "assay": "Ratio of MIC for Escherichia coli K-12 KD2884 harboring gyrA A106H mutant gene to MIC for Escherichia coli K-12 KD1397 harboring wild type gyrA gene", "assay_type": "functional", "in_short": "as §1"}, "Escherichia coli [15]": {"system": "Escherichia coli", "assay": "Ratio of MIC for Escherichia coli K-12 KD2934 harboring gyrB K447E mutant gene to MIC for Escherichia coli K-12 KD1397 harboring wild type gyrB gene", "assay_type": "functional", "in_short": "as §1"}, "Escherichia coli [16]": {"system": "Escherichia coli", "assay": "Ratio of MIC for Escherichia coli K-12 KD2878 harboring gyrA A67S mutant gene to MIC for Escherichia coli K-12 KD1397 harboring wild type gyrA gene", "assay_type": "functional", "in_short": "as §1"}, "Escherichia coli [17]": {"system": "Escherichia coli", "assay": "Bactericidal activity against wild type Escherichia coli K-12 KD1397 at 10 times MIC after 2 hrs", "assay_type": "functional, organism-based", "in_short": "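Wild-type KD1397 (tolC-deficient), exponential-phase LB culture, exposed to drug at 10× MIC for timed intervals or for 2 h. Samples diluted and plated on drug-free agar for CFU counts. Survival given as fraction of CFU at drug addition.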"}}, "note": "Activity calls are given as the source filed them. The calls are words filed in the database; no cut-off is given here.", "data": [{"smiles": "COc1c(N2CC[C@@H](CN)C2)c(F)cc2c(=O)n(N)c(=O)n(C3CC3)c12", "values": [{"measurement": "Ratio", "setting": "Escherichia coli [1]", "value": 1}, {"measurement": "Ratio", "setting": "Escherichia coli [2]", "value": 1}, {"measurement": "Ratio", "setting": "Escherichia coli [3]", "value": 1}, {"measurement": "MIC", "setting": "Escherichia coli [4]", "value": 0.7, "unit": "µg/mL"}, {"measurement": "Ratio", "setting": "Escherichia coli [5]", "value": 1}, {"measurement": "Ratio", "setting": "Escherichia coli [6]", "value": 1}, {"measurement": "Activity", "setting": "Escherichia coli [7]", "value": "Active"}, {"measurement": "Ratio", "setting": "Escherichia coli [8]", "value": 1}, {"measurement": "Activity", "setting": "Escherichia coli [9]", "value": "Active"}, {"measurement": "Activity", "setting": "Escherichia coli [10]", "value": "Active"}, {"measurement": "Ratio", "setting": "Escherichia coli [11]", "value": 1}, {"measurement": "Ratio", "setting": "Escherichia coli [12]", "value": 1}, {"measurement": "Ratio", "setting": "Escherichia coli [13]", "value": "<1"}, {"measurement": "Ratio", "setting": "Escherichia coli [14]", "value": 1}, {"measurement": "Ratio", "setting": "Escherichia coli [15]", "value": "<1"}, {"measurement": "Ratio", "setting": "Escherichia coli [16]", "value": 1}]}, {"smiles": "COc1c(N2C[C@@H]3CCCN[C@@H]3C2)c(F)cc2c(=O)c(C(=O)O)cn(C3CC3)c12", "note": "[MOXIFLOXACIN]", "values": [{"measurement": "Ratio", "setting": "Escherichia coli [13]", "value": 2}, {"measurement": "Ratio", "setting": "Escherichia coli [15]", "value": "<1"}]}, {"smiles": "COc1c(N2CC[C@H](N)C2)c(F)cc2c(=O)c(C(=O)O)cn(C3CC3)c12", "values": [{"measurement": "MIC", "setting": "Escherichia coli [4]", "value": 0.016, "unit": "µg/mL"}, {"measurement": "Ratio", "setting": "Escherichia coli [13]", "value": 2}, {"measurement": "Ratio", "setting": "Escherichia coli [15]", "value": ">1"}]}, {"smiles": "COc1c(N2C[C@@H]3CCCN[C@@H]3C2)c(F)cc2c(=O)n(N)c(=O)n(C3CC3)c12", "values": [{"measurement": "Ratio", "setting": "Escherichia coli [1]", "value": 1}, {"measurement": "Ratio", "setting": "Escherichia coli [2]", "value": 1}, {"measurement": "Ratio", "setting": "Escherichia coli [3]", "value": 1}, {"measurement": "Ratio", "setting": "Escherichia coli [5]", "value": 1}, {"measurement": "Ratio", "setting": "Escherichia coli [6]", "value": 1}, {"measurement": "Ratio", "setting": "Escherichia coli [8]", "value": 1}, {"measurement": "Activity", "setting": "Escherichia coli [17]", "value": "inactive"}, {"measurement": "Ratio", "setting": "Escherichia coli [11]", "value": 1}, {"measurement": "Ratio", "setting": "Escherichia coli [12]", "value": 1}, {"measurement": "Ratio", "setting": "Escherichia coli [13]", "value": 1}, {"measurement": "Ratio", "setting": "Escherichia coli [14]", "value": 1}, {"measurement": "Ratio", "setting": "Escherichia coli [15]", "value": "<1"}, {"measurement": "Ratio", "setting": "Escherichia coli [16]", "value": 1}]}, {"smiles": "COc1c(N2CC[C@@H](CN)C2)c(F)cc2c(=O)[nH]c(=O)n(C3CC3)c12", "values": [{"measurement": "Ratio", "setting": "Escherichia coli [13]", "value": "<1"}, {"measurement": "Ratio", "setting": "Escherichia coli [15]", "value": "<1"}]}, {"smiles": "COc1c(N2CC[C@H](N)C2)c(F)cc2c(=O)n(N)c(=O)n(C3CC3)c12", "values": [{"measurement": "Ratio", "setting": "Escherichia coli [1]", "value": 1}, {"measurement": "Ratio", "setting": "Escherichia coli [2]", "value": 1}, {"measurement": "Ratio", "setting": "Escherichia coli [3]", "value": 1}, {"measurement": "Ratio", "setting": "Escherichia coli [5]", "value": 1}, {"measurement": "Ratio", "setting": "Escherichia coli [6]", "value": 1}, {"measurement": "Ratio", "setting": "Escherichia coli [8]", "value": 1}, {"measurement": "Ratio", "setting": "Escherichia coli [11]", "value": 1}, {"measurement": "Ratio", "setting": "Escherichia coli [12]", "value": 1}, {"measurement": "Ratio", "setting": "Escherichia coli [13]", "value": 1}, {"measurement": "Ratio", "setting": "Escherichia coli [14]", "value": 1}, {"measurement": "Ratio", "setting": "Escherichia coli [15]", "value": "<1"}, {"measurement": "Ratio", "setting": "Escherichia coli [16]", "value": 1}]}, {"smiles": "COc1c(N2CC[C@@H](CN)C2)c(F)cc2c(=O)c(C(=O)O)cn(C3CC3)c12", "values": [{"measurement": "MIC", "setting": "Escherichia coli [4]", "value": 0.004, "unit": "µg/mL"}, {"measurement": "Ratio", "setting": "Escherichia coli [13]", "value": 2}, {"measurement": "Ratio", "setting": "Escherichia coli [15]", "value": ">1"}]}, {"smiles": "CCC1CN(c2c(F)cc3c(=O)c(C(=O)O)cn(C4CC4)c3c2OC)CCN1", "note": "(stereo not drawn)", "values": [{"measurement": "Activity", "setting": "Escherichia coli [7]", "value": "Active"}, {"measurement": "fold change (FC)", "setting": "Escherichia coli [7]", "value": 2}, {"measurement": "Ratio", "setting": "Escherichia coli [13]", "value": 2}, {"measurement": "Ratio", "setting": "Escherichia coli [15]", "value": "<1"}]}, {"smiles": "CCC1CN(c2c(F)cc3c(=O)[nH]c(=O)n(C4CC4)c3c2OC)CCN1", "note": "(stereo not drawn)", "values": [{"measurement": "Ratio", "setting": "Escherichia coli [13]", "value": 1}, {"measurement": "Ratio", "setting": "Escherichia coli [15]", "value": "<1"}]}, {"smiles": "COc1c(N2CC[C@H](N)C2)c(F)cc2c(=O)[nH]c(=O)n(C3CC3)c12", "values": [{"measurement": "Ratio", "setting": "Escherichia coli [13]", "value": 1}, {"measurement": "Ratio", "setting": "Escherichia coli [15]", "value": "<1"}]}, {"smiles": "CCC1CN(c2c(F)cc3c(=O)n(N)c(=O)n(C4CC4)c3c2OC)CCN1", "note": "(stereo not drawn)", "values": [{"measurement": "Ratio", "setting": "Escherichia coli [13]", "value": 1}, {"measurement": "Ratio", "setting": "Escherichia coli [15]", "value": "<1"}]}, {"smiles": "COc1c(N2C[C@@H]3CCCN[C@@H]3C2)c(F)cc2c(=O)[nH]c(=O)n(C3CC3)c12", "values": [{"measurement": "Ratio", "setting": "Escherichia coli [13]", "value": 1}, {"measurement": "Ratio", "setting": "Escherichia coli [15]", "value": "<1"}]}]}
